From ChEMBL document CHEMBL2177098, “Synthesis and evaluation of novel ¹⁸F labeled 2-pyridinylbenzoxazole and 2-pyridinylbenzothiazole derivatives as ligands for positron emission tomography (PET) imaging of β-amyloid plaques” (J Med Chem, 2012)
One block for each molecule: values may come before it.

What was measured:
Heart [1] = test: Drug uptake in ICR mouse heart at 370 kBq/100 ul, iv at 60 mins by gamma-counting analysis; assay type: ADME, organism-based; conditions: in vivo, 1 h
Procedure, shortened: (§1)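 Male ICR mice (5 weeks, about 20 g) got 18F tracer in saline (370 KBq per 100 μL) via tail vein; n = 5 per time point, killed at 2, 10, 30, 60 min. Organs weighed and γ-counted; percent dose per gram wet tissue from comparison with diluted injectate aliquots.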

[2] = n-Octanol-PBS buffer partition coefficient, log D of the compound at 1.5 MBq after 3 mins at pH 7.4; assay type: physicochemical
Procedure, shortened: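 The tracer was partitioned between n-octanol and PBS by vortexing for 3 min at room temperature, then centrifuged for 5 min at 3000 rpm. Samples of the octanol (50 μL) and aqueous (500 μL) layers were counted. log D is the log of the octanol/PBS counts-per-gram ratio. The octanol layer was repartitioned until values were consistent. Measured in triplicate and repeated three times.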

Spleen [3] = test: Drug uptake in ICR mouse spleen at 370 kBq/100 ul, iv at 60 mins by gamma-counting analysis; assay type: ADME, organism-based; conditions: in vivo, 1 h; procedure, shortened: as §1
Brain [4] = test: Drug uptake in ICR mouse brain at 370 kBq/100 ul, iv at 60 mins by gamma-counting analysis; assay type: ADME, organism-based; conditions: in vivo, 1 h; procedure, shortened: as §1
Spleen [5] = test: Drug uptake in ICR mouse spleen at 370 kBq/100 ul, iv at 10 mins by gamma-counting analysis; assay type: ADME, organism-based; conditions: in vivo; procedure, shortened: as §1
Stomach [6] = test: Drug uptake in ICR mouse stomach assessed per organ at 370 kBq/100 ul, iv at 60 mins by gamma-counting analysis; assay type: ADME, organism-based; conditions: in vivo, 1 h
Procedure, shortened: (§2)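 Normal male ICR mice (5 weeks, about 20 g) received the ¹⁸F tracer in saline (370 KBq per 100 μL) by tail-vein injection. Groups of n = 5 were killed at 2, 10, 30 and 60 min. Organs were removed, weighed and γ-counted against diluted aliquots of the injectate, giving % dose per gram. Stomach and intestine were expressed per organ. The brain ratio is 2 min/60 min uptake. Values are mean ± SD.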

Kidney [7] = test: Drug uptake in ICR mouse kidney at 370 kBq/100 ul, iv at 30 mins by gamma-counting analysis; assay type: ADME, organism-based; conditions: in vivo, 0.5 h; procedure, shortened: as §1
Stomach [8] = test: Drug uptake in ICR mouse stomach assessed per organ at 370 kBq/100 ul, iv at 2 mins by gamma-counting analysis; assay type: ADME, organism-based; conditions: in vivo
Procedure, shortened: (§3)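 Male ICR mice (5 weeks, about 20 g) got 18F tracer in saline (370 KBq per 100 μL) via tail vein; n = 5 per time point, killed at 2, 10, 30, 60 min. Organs removed and γ-counted against diluted injectate; expressed as % injected dose per organ.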

Intestine [9] = test: Drug uptake in ICR mouse intestine assessed per organ at 370 kBq/100 ul, iv at 30 mins by gamma-counting analysis; assay type: ADME, organism-based; conditions: in vivo, 0.5 h; procedure, shortened: as §3
[10] = Displacement of [125I]-IMPY from amyloid beta (1 to 42) fibrils after 2 hrs by gamma-counting analysis
Procedure, shortened: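 Competition binding with aggregated Aβ1-42 fibrils and [125I]IMPY (60000−100000 cpm/100 μL) in 0.05% BSA (1 mL total); inhibitors 10⁻⁴−10^−8.5 M in ethanol. Incubated 37 °C for 2 h, then GF/B vacuum filtration with PBS (0.02 M, pH 7.4) washes and γ counting. Three repeats; IC50 converted to Ki by Cheng−Prusoff.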

Brain [11] = test: Drug uptake in ICR mouse brain at 370 kBq/100 ul, iv at 30 mins by gamma-counting analysis; assay type: ADME, organism-based; conditions: in vivo, 0.5 h; procedure, shortened: as §1
Stomach [12] = test: Drug uptake in ICR mouse stomach assessed per organ at 370 kBq/100 ul, iv at 10 mins by gamma-counting analysis; assay type: ADME, organism-based; conditions: in vivo; procedure, shortened: as §3
Liver [13] = test: Drug uptake in ICR mouse liver at 370 kBq/100 ul, iv at 60 mins by gamma-counting analysis; assay type: ADME, organism-based; conditions: in vivo, 1 h; procedure, shortened: as §1
Bone [14] = test: Drug uptake in ICR mouse bone at 370 kBq/100 ul, iv at 10 mins by gamma-counting analysis; assay type: ADME, organism-based, Bone element; conditions: in vivo; procedure, shortened: as §1
Kidney [15] = test: Drug uptake in ICR mouse kidney at 370 kBq/100 ul, iv at 10 mins by gamma-counting analysis; assay type: ADME, organism-based; conditions: in vivo; procedure, shortened: as §1
Intestine [16] = test: Drug uptake in ICR mouse intestine assessed per organ at 370 kBq/100 ul, iv at 10 mins by gamma-counting analysis; assay type: ADME, organism-based; conditions: in vivo; procedure, shortened: as §3
Intestine [17] = test: Drug uptake in ICR mouse intestine assessed per organ at 370 kBq/100 ul, iv at 60 mins by gamma-counting analysis; assay type: ADME, organism-based; conditions: in vivo, 1 h; procedure, shortened: as §3
Lung [18] = test: Drug uptake in ICR mouse lung at 370 kBq/100 ul, iv at 2 mins by gamma-counting analysis; assay type: ADME, organism-based; conditions: in vivo; procedure, shortened: as §1
Heart [19] = test: Drug uptake in ICR mouse heart at 370 kBq/100 ul, iv at 2 mins by gamma-counting analysis; assay type: ADME, organism-based; conditions: in vivo; procedure, shortened: as §1
Lung [20] = test: Drug uptake in ICR mouse lung at 370 kBq/100 ul, iv at 10 mins by gamma-counting analysis; assay type: ADME, organism-based; conditions: in vivo; procedure, shortened: as §1
Spleen [21] = test: Drug uptake in ICR mouse spleen at 370 kBq/100 ul, iv at 2 mins by gamma-counting analysis; assay type: ADME, organism-based; conditions: in vivo; procedure, shortened: as §1
Intestine [22] = test: Drug uptake in ICR mouse intestine assessed per organ at 370 kBq/100 ul, iv at 2 mins by gamma-counting analysis; assay type: ADME, organism-based; conditions: in vivo; procedure, shortened: as §3
Bone [23] = test: Drug uptake in ICR mouse bone at 370 kBq/100 ul, iv at 60 mins by gamma-counting analysis; assay type: ADME, organism-based, Bone element; conditions: in vivo, 1 h; procedure, shortened: as §1
Liver [24] = test: Drug uptake in ICR mouse liver at 370 kBq/100 ul, iv at 2 mins by gamma-counting analysis; assay type: ADME, organism-based; conditions: in vivo; procedure, shortened: as §1
Liver [25] = test: Drug uptake in ICR mouse liver at 370 kBq/100 ul, iv at 30 mins by gamma-counting analysis; assay type: ADME, organism-based; conditions: in vivo, 0.5 h; procedure, shortened: as §1
Stomach [26] = test: Drug uptake in ICR mouse stomach assessed per organ at 370 kBq/100 ul, iv at 30 mins by gamma-counting analysis; assay type: ADME, organism-based; conditions: in vivo, 0.5 h; procedure, shortened: as §3
Brain [27] = test: Drug uptake in ICR mouse brain at 370 kBq/100 ul, iv at 2 mins by gamma-counting analysis; assay type: ADME, organism-based; conditions: in vivo; procedure, shortened: as §1
Blood [28] = test: Drug uptake in ICR mouse blood at 370 kBq/100 ul, iv at 2 mins by gamma-counting analysis; assay type: ADME, organism-based; conditions: in vivo; procedure, shortened: as §1
Blood [29] = test: Drug uptake in ICR mouse blood at 370 kBq/100 ul, iv at 30 mins by gamma-counting analysis; assay type: ADME, organism-based; conditions: in vivo, 0.5 h; procedure, shortened: as §1
Blood [30] = test: Drug uptake in ICR mouse blood at 370 kBq/100 ul, iv at 10 mins by gamma-counting analysis; assay type: ADME, organism-based; conditions: in vivo; procedure, shortened: as §1
Bone [31] = test: Drug uptake in ICR mouse bone at 370 kBq/100 ul, iv at 30 mins by gamma-counting analysis; assay type: ADME, organism-based, Bone element; conditions: in vivo, 0.5 h; procedure, shortened: as §1
Lung [32] = test: Drug uptake in ICR mouse lung at 370 kBq/100 ul, iv at 30 mins by gamma-counting analysis; assay type: ADME, organism-based; conditions: in vivo, 0.5 h; procedure, shortened: as §1
Liver [33] = test: Drug uptake in ICR mouse liver at 370 kBq/100 ul, iv at 10 mins by gamma-counting analysis; assay type: ADME, organism-based; conditions: in vivo; procedure, shortened: as §1
Kidney [34] = test: Drug uptake in ICR mouse kidney at 370 kBq/100 ul, iv at 2 mins by gamma-counting analysis; assay type: ADME, organism-based; conditions: in vivo; procedure, shortened: as §1
Heart [35] = test: Drug uptake in ICR mouse heart at 370 kBq/100 ul, iv at 10 mins by gamma-counting analysis; assay type: ADME, organism-based; conditions: in vivo; procedure, shortened: as §1
Bone [36] = test: Drug uptake in ICR mouse bone at 370 kBq/100 ul, iv at 2 mins by gamma-counting analysis; assay type: ADME, organism-based, Bone element; conditions: in vivo; procedure, shortened: as §1
Blood [37] = test: Drug uptake in ICR mouse blood at 370 kBq/100 ul, iv at 60 mins by gamma-counting analysis; assay type: ADME, organism-based; conditions: in vivo, 1 h; procedure, shortened: as §1
Brain [38] = test: Drug uptake in wild type C57BL6 mouse brain at 370 KBq/100 ul after 1 hr by autoradiographic analysis; assay type: ADME, tissue-based; conditions: in vitro
Procedure, shortened: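 Paraffin brain sections from 12-month-old male control C57BL6 mice were deparaffinized through xylene and graded ethanol, then held in PBS (0.2 M, pH 7.4) for 30 min. They were incubated with the ¹⁸F tracer (370 KBq per 100 μL) for 1 h at room temperature. Sections were washed in 40% EtOH, rinsed with water for 1 min, dried, and exposed to a phosphor plate for 2 h. The same sections were then stained with thioflavin S.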

Spleen [39] = test: Drug uptake in ICR mouse spleen at 370 kBq/100 ul, iv at 30 mins by gamma-counting analysis; assay type: ADME, organism-based; conditions: in vivo, 0.5 h; procedure, shortened: as §1
Heart [40] = test: Drug uptake in ICR mouse heart at 370 kBq/100 ul, iv at 30 mins by gamma-counting analysis; assay type: ADME, organism-based; conditions: in vivo, 0.5 h; procedure, shortened: as §1
Kidney [41] = test: Drug uptake in ICR mouse kidney at 370 kBq/100 ul, iv at 60 mins by gamma-counting analysis; assay type: ADME, organism-based; conditions: in vivo, 1 h; procedure, shortened: as §1
Brain [42] = test: Drug uptake in ICR mouse brain at 370 kBq/100 ul, iv at 10 mins by gamma-counting analysis; assay type: ADME, organism-based; conditions: in vivo; procedure, shortened: as §1
Lung [43] = test: Drug uptake in ICR mouse lung at 370 kBq/100 ul, iv at 60 mins by gamma-counting analysis; assay type: ADME, organism-based; conditions: in vivo, 1 h; procedure, shortened: as §1
Brain [44] = test: Ratio of drug uptake in brain at 2 mins to drug uptake in brain at 60 mins in ICR mouse at 370 KBq/100 ul, iv; assay type: ADME, organism-based; conditions: in vivo; procedure, shortened: as §2

Drug uptake (Heart [1]): 1.93 % ID/g
logD at 0.05 h [2]: 3.53
Drug uptake (Spleen [3]): 1.32 % ID/g
Drug uptake (Brain [4]): 1.47 % ID/g
Drug uptake (Spleen [5]): 2.02 % ID/g
Drug uptake (Stomach [6]): 2.79 %ID
Drug uptake (Kidney [7]): 2.44 % ID/g
Drug uptake (Stomach [8]): 2.44 %ID
Drug uptake (Intestine [9]): 38.88 %ID
Ki [10]: 2.7 nM
Drug uptake (Brain [11]): 1.76 % ID/g
Drug uptake (Stomach [12]): 2.55 %ID
Drug uptake (Liver [13]): 3.19 % ID/g
Drug uptake (Bone [14]): 1.27 % ID/g
Drug uptake (Kidney [15]): 3.82 % ID/g
Drug uptake (Intestine [16]): 21.45 %ID
Drug uptake (Intestine [17]): 37.02 %ID
Drug uptake (Lung [18]): 5.53 % ID/g
Drug uptake (Heart [19]): 5.95 % ID/g
Drug uptake (Lung [20]): 2.58 % ID/g
Drug uptake (Spleen [21]): 3.22 % ID/g
Drug uptake (Intestine [22]): 8.41 %ID
Drug uptake (Bone [23]): 1.88 % ID/g
Drug uptake (Liver [24]): 15.7 % ID/g
Drug uptake (Liver [25]): 4.39 % ID/g
Drug uptake (Stomach [26]): 2.54 %ID
Drug uptake (Brain [27]): 7.27 % ID/g
Drug uptake (Blood [28]): 3.57 % ID/g
Drug uptake (Blood [29]): 1.89 % ID/g
Drug uptake (Blood [30]): 2.05 % ID/g
Drug uptake (Bone [31]): 1.56 % ID/g
Drug uptake (Lung [32]): 1.85 % ID/g
Drug uptake (Liver [33]): 10.72 % ID/g
Drug uptake (Kidney [34]): 8.48 % ID/g
Drug uptake (Heart [35]): 2.44 % ID/g
Drug uptake (Bone [36]): 2.08 % ID/g
Drug uptake (Blood [37]): 2.06 % ID/g
Drug uptake (Brain [38]): Not Active
Drug uptake (Spleen [39]): 1.6 % ID/g
Drug uptake (Heart [40]): 1.83 % ID/g
Drug uptake (Kidney [41]): 1.82 % ID/g
Drug uptake (Brain [42]): 3.41 % ID/g
Drug uptake (Lung [43]): 1.79 % ID/g
Ratio (Brain [44]): 4.95
Compound: CN(C)c1ccc(-c2nc3cc(OCC[18F])ccc3o2)cn1

Ki [10]: 7.3 nM
Compound: CN(C)c1ccc(-c2nc3cc(OCCOCCF)ccc3o2)cn1

Ki [10]: 102 nM
Compound: CNc1ccc(-c2nc3cc(OCCOCCF)ccc3o2)cn1
